In ChEMBL document CHEMBL4715736, “Identification of anticancer agents based on the thieno[2,3-b]pyridine and 1H-pyrazole molecular scaffolds” (2016):

Experiments:
Assay type in all cases: functional
OVCAR-4 [1] = assay: Growth inhibition of human OVCAR-4 cells incubated for 48 hrs by sulforhodamine B assay
Method in brief: (§1)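 NCI DTP 60-line human tumour panel. Dose-response curves were run only for ligands active in the initial 10 µM screen. GI50 (concentration giving 50% of maximal inhibition of proliferation) and TGI (concentration giving total growth inhibition) were derived from these curves.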

IGROV-1 = assay: Growth inhibition of human IGROV-1 cells assessed as cell growth at 100 uM incubated for 48 hrs by sulforhodamine B assay relative to control; conditions: read-out: Activity
A498 [2] = assay: Growth inhibition of human A498 cells incubated for 48 hrs by sulforhodamine B assay
Method in brief: (§2)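 NCI Developmental Therapeutics Program NCI60 panel. Compounds that were active in the 10 µM one-dose screen went on to dose–response testing. Growth at each concentration is expressed relative to untreated control (100%). GI50 (concentration giving 50% of maximal inhibition of proliferation) and TGI (concentration giving total growth inhibition) were derived from the curves.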

SNB-75 = assay: Growth inhibition of human SNB-75 cells assessed as cell growth at 0.01 uM incubated for 48 hrs by sulforhodamine B assay relative to control; conditions: read-out: Activity
SF-295 = assay: Growth inhibition of human SF-295 cells assessed as cell growth at 1 uM incubated for 48 hrs by sulforhodamine B assay relative to control; conditions: read-out: Activity
OVCAR-4 [3] = assay: Growth inhibition of human OVCAR-4 cells assessed as cell growth at 100 uM incubated for 48 hrs by sulforhodamine B assay relative to control; conditions: read-out: Activity
DU-145 = assay: Growth inhibition of human DU-145 cells assessed as cell growth at 100 uM incubated for 48 hrs by sulforhodamine B assay relative to control; conditions: read-out: Activity; method in brief: as §2
KM12 = assay: Growth inhibition of human KM12 cells assessed as cell growth at 0.1 uM incubated for 48 hrs by sulforhodamine B assay relative to control; conditions: read-out: Activity
SNB-19 = assay: Growth inhibition of human SNB-19 cells assessed as cell growth at 0.01 uM incubated for 48 hrs by sulforhodamine B assay relative to control; conditions: read-out: Activity
K562 = assay: Growth inhibition of human K562 cells assessed as cell growth at 0.1 uM incubated for 48 hrs by sulforhodamine B assay relative to control; conditions: read-out: Activity
OVCAR-4 [4] = assay: Growth inhibition of human OVCAR-4 cells assessed as cell growth at 1 uM incubated for 48 hrs by sulforhodamine B assay relative to control; conditions: read-out: Activity
SK-MEL-28 [5] = assay: Growth inhibition of human SK-MEL-28 cells incubated for 48 hrs by sulforhodamine B assay; method in brief: as §1
SF-268 = assay: Growth inhibition of human SF-268 cells assessed as cell growth at 1 uM incubated for 48 hrs by sulforhodamine B assay relative to control; conditions: read-out: Activity
OVCAR-3 = assay: Growth inhibition of human OVCAR-3 cells assessed as cell growth at 0.01 uM incubated for 48 hrs by sulforhodamine B assay relative to control; conditions: read-out: Activity
UACC-257 = assay: Growth inhibition of human UACC-257 cells assessed as cell growth at 100 uM incubated for 48 hrs by sulforhodamine B assay relative to control; conditions: read-out: Activity
A498 [6] = assay: Growth inhibition of human A498 cells assessed as cell growth at 1 uM incubated for 48 hrs by sulforhodamine B assay relative to control; conditions: read-out: Activity; method in brief: as §2
MDA-MB-231 [7] = assay: Growth inhibition of human MDA-MB-231 cells assessed as cell growth at 0.01 uM incubated for 48 hrs by sulforhodamine B assay relative to control; conditions: read-out: Activity
SR = assay: Growth inhibition of human SR cells assessed as cell growth at 100 uM incubated for 48 hrs by sulforhodamine B assay relative to control; conditions: read-out: Activity
MDA-MB-231 [8] = assay: Growth inhibition of human MDA-MB-231 cells assessed as cell growth at 1 uM incubated for 48 hrs by sulforhodamine B assay relative to control; conditions: read-out: Activity
SN12C = assay: Growth inhibition of human SN12C cells assessed as cell growth at 100 uM incubated for 48 hrs by sulforhodamine B assay relative to control; conditions: read-out: Activity
NCI-H322M = assay: Growth inhibition of human NCI-H322M cells incubated for 48 hrs by sulforhodamine B assay
Method in brief: (§3)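 NCI60 panel at the NCI Developmental Therapeutics Program. Only compounds active in the 10 µM screen went to dose-response testing. GI50, the concentration giving 50% of maximal inhibition of proliferation, and TGI, the concentration giving total growth inhibition, were derived from the dose-response curves.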

HOP-92 = assay: Growth inhibition of human HOP-92 cells incubated for 48 hrs by sulforhodamine B assay; method in brief: as §3
LOX IMVI = assay: Growth inhibition of human LOX IMVI cells assessed as cell growth at 100 uM incubated for 48 hrs by sulforhodamine B assay relative to control; conditions: read-out: Activity
OVCAR-5 = assay: Growth inhibition of human OVCAR-5 cells assessed as cell growth at 0.01 uM incubated for 48 hrs by sulforhodamine B assay relative to control; conditions: read-out: Activity
786-0 = assay: Growth inhibition of human 786-0 cells assessed as cell growth at 1 uM incubated for 48 hrs by sulforhodamine B assay relative to control; conditions: read-out: Activity; method in brief: as §2
HCC 2998 = assay: Growth inhibition of human HCC 2998 cells assessed as cell growth at 100 uM incubated for 48 hrs by sulforhodamine B assay relative to control; conditions: read-out: Activity; method in brief: as §2
CCRF-CEM = assay: Growth inhibition of human CCRF-CEM cells assessed as cell growth at 0.1 uM incubated for 48 hrs by sulforhodamine B assay relative to control; conditions: read-out: Activity; method in brief: as §2
OVCAR-8 = assay: Growth inhibition of human OVCAR-8 cells assessed as cell growth at 100 uM incubated for 48 hrs by sulforhodamine B assay relative to control; conditions: read-out: Activity
SW-620 = assay: Growth inhibition of human SW-620 cells assessed as cell growth at 1 uM incubated for 48 hrs by sulforhodamine B assay relative to control; conditions: read-out: Activity
M14 = assay: Growth inhibition of human M14 cells assessed as cell growth at 0.01 uM incubated for 48 hrs by sulforhodamine B assay relative to control; conditions: read-out: Activity
SK-MEL-28 [9] = assay: Growth inhibition of human SK-MEL-28 cells assessed as cell growth at 1 uM incubated for 48 hrs by sulforhodamine B assay relative to control; conditions: read-out: Activity
[10] = read-out: LC50 (the source's name)

For `CCc1cccc(C)c1NC(=O)c1sc2nc3c(cc2c1N)C(=O)CCC3`, which GI50 (OVCAR-4 [1]) is on record?
The GI50 was 0.01 µM.

And the TGI (OVCAR-4 [1])?
Its TGI is greater than 100 µM.

And the CC50 (OVCAR-4 [1]; [10])?
The CC50 was greater than 100 µM.

What about the growth at 100 µM (IGROV-1) of the same compound?
The growth at 100 µM was 8%.

What about the GI50 (A498 [2]) of the same compound?
The GI50 was 0.178 µM.

What about the TGI (A498 [2]) of the same compound?
Its TGI is 0.665 µM.

And the CC50 (A498 [2]; [10])?
The CC50 was greater than 100 µM.

What about the growth at 0.01 µM (SNB-75) of the same compound?
The growth at 0.01 µM was 73%.

And the growth at 1 µM (SF-295)?
The growth at 1 µM was 5%.

And the growth at 100 µM (OVCAR-4 [3])?
Its growth at 100 µM is 10%.

What about the growth at 100 µM (DU-145) of the same compound?
Its growth at 100 µM is 9%.

And the growth at 0.1 µM (KM12)?
Its growth at 0.1 µM is 92%.

What about the growth at 0.01 µM (SNB-19) of the same compound?
Its growth at 0.01 µM is 96%.

What about the growth at 0.1 µM (K562) of the same compound?
Its growth at 0.1 µM is 89%.

What about the growth at 1 µM (OVCAR-4 [4]) of the same compound?
The growth at 1 µM was 39%.

What about the GI50 (SK-MEL-28 [5]) of the same compound?
The GI50 was 0.133 µM.

What about the LC50 (SK-MEL-28 [5]) of the same compound?
The LC50 was greater than 100 µM.

And the TGI (SK-MEL-28 [5])?
Its TGI is greater than 100 µM.

And the growth at 1 µM (SF-268)?
The growth at 1 µM was 54%.

What about the growth at 0.01 µM (OVCAR-3) of the same compound?
Its growth at 0.01 µM is 101%.

And the growth at 100 µM (UACC-257)?
The growth at 100 µM was -13%.

What about the growth at 1 µM (A498 [6]) of the same compound?
Its growth at 1 µM is -16%.

What about the growth at 0.01 µM (MDA-MB-231 [7]) of the same compound?
Its growth at 0.01 µM is 97%.

What about the growth at 100 µM (SR) of the same compound?
Its growth at 100 µM is -18%.

What about the growth at 1 µM (MDA-MB-231 [8]) of the same compound?
Its growth at 1 µM is 51%.

And the growth at 100 µM (SN12C)?
The growth at 100 µM was -4%.

And the TGI (NCI-H322M)?
The TGI was greater than 100 µM.

What about the CC50 (NCI-H322M; [10]) of the same compound?
Its CC50 is greater than 100 µM.

And the GI50 (HOP-92)?
The GI50 was 0.446 µM.

What about the LC50 (concentration killing 50% of the starting cells) (HOP-92) of the same compound?
Its LC50 (concentration killing 50% of the starting cells) is greater than 100 µM.

What about the TGI (HOP-92) of the same compound?
Its TGI is 70 µM.

And the growth at 100 µM (LOX IMVI)?
Its growth at 100 µM is 8%.

And the growth at 0.01 µM (OVCAR-5)?
Its growth at 0.01 µM is 87%.

What about the growth at 1 µM (786-0) of the same compound?
The growth at 1 µM was 36%.

And the growth at 100 µM (HCC 2998)?
The growth at 100 µM was 10%.

What about the growth at 0.1 µM (CCRF-CEM) of the same compound?
Its growth at 0.1 µM is 90%.

What about the growth at 100 µM (OVCAR-8) of the same compound?
Its growth at 100 µM is -2%.

And the growth at 1 µM (SW-620)?
The growth at 1 µM was 17%.

What about the growth at 0.01 µM (M14) of the same compound?
Its growth at 0.01 µM is 96%.

What about the growth at 1 µM (SK-MEL-28 [9]) of the same compound?
Its growth at 1 µM is 48%.
